Only some compounds are listed: those with a hit (about 4% of all), similar ones and a draw of the others.
Exocytosis inh – blocks lytic granule exocytosis | TALL-104 LAMP-1 surface exposure, flow cytometry; cells stimulated with thapsigargin and PMA | inhibition, % at 10 µM | hit rate 0.66% among 360,000 | AID 651702;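 active = inhibition above about 55%, limit read from the data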
XBP1 UPR activ – adaptive UPR (XBP1) activation. hit rate 0.33% among 330,000. activation, % at 20 µM. CHO-XBP1 luciferase reporter, IRE1-XBP1 UPR activation, luminescence; percent of tunicamycin response, DMSO as zero;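 active = versus positive control, 20 µM dose yields 30% or more activation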;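 also: 100% = tunicamycin at 10 µg/mL and 0% = DMSO only wells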
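assay system = CHO-XBP1 luciferase reporter cells | amount = 1000 cells/well | buffer or medium = F12 plus 10% FBS | compound dosing = single point, 20 µM final compound, 1% DMSO | incubation = 16-18 h cell attachment at 37 °C, then 6 h compound exposure | detection = Steady-Glo luminescence read | controls = tunicamycin 10 µg/mL and vehicle-only wells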
CHOP UPR activ – apoptotic UPR (CHOP) activation. activation, % at 10 µM. hit rate 0.34% among 330,000. CHO-CHOP luciferase reporter, luminescence; percent of tunicamycin response over DMSO baseline;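 active = at 10 µM dose, activation of 40% or more, normalized to positive control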;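 also: 100% = tunicamycin at 10 µg/mL and 0% = DMSO alone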
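Assay system: CHO-CHOP cells, stable luciferase reporter of PERK-eIF2a-CHOP signalling / Buffer or medium: F12 plus 10% serum / Compound dosing: one dose, 10 µM in 0.5% DMSO / Times: 6 h compound treatment, 37 °C / Technique: luciferase luminescence / Read-out: % reporter activation, DMSO baseline versus tunicamycin full activation / Benchmarks: tunicamycin and DMSO controls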
Mdm2 MdmX PPI – disrupts the human Mdm2-MdmX interaction; hit rate 3% among 330,000; inhibition, % at 8 µM; SaOS-2 split-luciferase Mdm2/MdmX complementation, luminescence;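 active = inhibition of at least 50% at 8 µM in the primary screen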
ABHD5 PLIN5 PPI – ABHD5-PLIN5 protein interaction inhibition | Split G. princeps luciferase complementation, luminescence, 4 h | inhibition, % at 4 µM | hit rate 0.78% among 360,000 | AID 602281;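 active = inhibition above the mean inhibition across every tested compound plus 3 SD, cut at about 22% in these data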;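 also: 0% = DMSO only wells and the 100% control is not disclosed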
Target sequence (Q00G26 whole entry, looked up): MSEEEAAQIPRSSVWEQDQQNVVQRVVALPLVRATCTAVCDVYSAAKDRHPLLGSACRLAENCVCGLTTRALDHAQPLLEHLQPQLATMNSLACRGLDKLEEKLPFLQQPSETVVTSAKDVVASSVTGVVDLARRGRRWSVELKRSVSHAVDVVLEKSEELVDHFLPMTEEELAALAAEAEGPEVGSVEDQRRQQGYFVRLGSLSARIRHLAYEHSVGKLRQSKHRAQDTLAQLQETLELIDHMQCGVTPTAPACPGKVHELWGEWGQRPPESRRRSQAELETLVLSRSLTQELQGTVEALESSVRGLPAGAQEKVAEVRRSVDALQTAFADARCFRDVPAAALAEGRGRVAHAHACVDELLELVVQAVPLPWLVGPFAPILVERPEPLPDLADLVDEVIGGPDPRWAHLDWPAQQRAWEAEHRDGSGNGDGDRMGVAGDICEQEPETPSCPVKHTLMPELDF
Target sequence (Q8WTS1 whole entry, looked up): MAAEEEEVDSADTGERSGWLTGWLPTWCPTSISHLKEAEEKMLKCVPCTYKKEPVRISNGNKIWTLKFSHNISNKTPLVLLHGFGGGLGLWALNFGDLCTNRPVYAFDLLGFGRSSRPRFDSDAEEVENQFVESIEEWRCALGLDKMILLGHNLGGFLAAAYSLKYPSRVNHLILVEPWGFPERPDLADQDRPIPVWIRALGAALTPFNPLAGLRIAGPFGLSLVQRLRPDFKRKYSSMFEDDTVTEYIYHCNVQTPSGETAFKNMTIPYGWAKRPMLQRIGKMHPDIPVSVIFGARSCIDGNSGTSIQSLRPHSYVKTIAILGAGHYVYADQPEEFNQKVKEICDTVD
ABHD5 PLIN5 conf – ABHD5-PLIN5 interaction inhibition, confirmed. shares compounds with ABHD5 PLIN5 PPI. biochemical ABHD5-PLIN5 interaction, luminescence. inhibition, % at 4 µM. hit rate 67% among 2,200; in the data active = inhibition above about 23%;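 also: 0% = DMSO vehicle wells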
HNF4 counter – counter-screen for ABHD5-PLIN5 inhibitors: HNF4 split-luciferase | inhibition, % at 4 µM | AID 651674 | shares compounds with ABHD5 PLIN5 PPI | HNF4 dimerization, luminescence, biochemical | hit rate 77% among 2,200;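 active = mean inhibition across replicate wells exceeding the computed hit threshold, cut at about 13% in these data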;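 also: light from luciferase halves that rejoin when HNF4 fusion proteins dimerize; 0% = DMSO only wells and the 100% control is not given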
Active calls of the source: *; . = no result shown.

SMILES	Exocytosis inh	XBP1 UPR activ	CHOP UPR activ	Mdm2 MdmX PPI	ABHD5 PLIN5 PPI	ABHD5 PLIN5 conf	HNF4 counter
O=C(/C(=C/c1ccccc1)n1cncn1)c1ccc(Cl)cc1Cl	6	0	1	-16	33*	90*	57*
Cc1cc(C(=O)OCC(=O)N2CCOCC2)c2ccccc2n1	-2	0	-1	4	4	.	.
CCCCC(CC)C(=O)Nc1ccc(S(=O)(=O)Nc2nccs2)cc1 (configuration not stated)	-1	1	0	-1	-3	.	.
O=C(NCCCN1CCOCC1)c1ccc(CSc2ccc(Cl)cc2)cc1	37	0	1	-5	27*	9	3
COc1ccc(CN2CCN(C(=O)c3ccccc3C(=O)c3ccccc3)CC2)cc1OC	27	.	.	.	4	.	.
COc1ccc(/C=C/C(=O)c2ccc(Cl)s2)cc1O	4	0	11	-19	42*	54*	43*
Fc1ccc(C2CC(c3ccco3)=Nc3ccccc3S2)cc1 (configuration not stated)	0	-1	3	16	46*	0	69*
C=C(NC(=O)C(=C)NC(=O)c1csc(C2=NC3c4csc(n4)C4NC(=O)c5csc(n5)C(C(C)(O)C(C)O)NC(=O)C5CSC(=N5)/C(=C/C)NC(=O)C(C(C)O)NC(=O)c5csc(n5)C3(CC2)NC(=O)C(C)NC(=O)C(=C)NC(=O)C(=C)NC(=O)C(C(C)C)NC2C=Cc3c(C(C)O)cc(nc3C2O)C(=O)OC4C)n1)C(N)=O (configuration not stated)	2	.	.	.	28*	66*	10
Cn1c(=O)oc2cc(S(=O)(=O)N3CCc4ccccc43)ccc21	9	0	-2	12	4	.	.
Cc1cc(C)nc(NS(=O)(=O)c2ccc(NCN3C(=O)c4ccccc4C3=O)cc2)n1	4	.	.	.	27*	6	6
Cc1ccc(CC(=O)O/N=C(\N)Cc2ccc([N+](=O)[O-])cc2)cc1	-2	-1	0	-1	0	.	.
Cc1nn(CC(=O)Nc2ccccn2)c(C)c1[N+](=O)[O-]	-1	0	-1	-8	73*	2	-4
O=C(N/N=C/C=C/c1ccco1)c1ccccc1Cl	2	6	1	12	33*	32*	37*
CCOC(=O)CNS(=O)(=O)c1cc(-c2n[nH]c(=O)c3ccccc23)ccc1C	-2	.	.	.	3	.	.
CCOC(=O)c1[nH]c(C)c(C(=O)OCC(=O)N2CCc3ccccc32)c1C	5	13	-1	-1	4	.	.
N#Cc1ccc(/C=C/C(=O)c2ccccc2)cc1	15	-2	6	35	83*	100*	105*
Cc1nc(C)c(-c2csc(Nc3cccc(O)c3)n2)s1	12	12	4	-63	-7	.	.
O=[N+]([O-])c1ccc(/C=N/Nc2nc(N3CCCC3)nc(N3CCCC3)n2)o1	-1	-2	-1	17	-3	.	.
CC(C)(C)NC(=O)C(c1ccccc1F)n1c(=O)c(-c2ccco2)nc2ccccc21 (configuration not stated)	2	.	.	.	54*	91*	36*
Cc1ccc(Cn2c(=S)[nH]c3ccc(N4CCOCC4)cc3c2=O)o1	-3	-3	22	40	31*	43*	91*
Cc1nc2nc(C)n(CCN3CCOCC3)c(=O)c2c(-c2cccc([N+](=O)[O-])c2)c1C(=O)CCCCCCCCCCN1CCC(c2ccccc2)(c2ccccc2)CC1	3	.	.	.	42*	13	-2
COCCNC(=O)/C(C#N)=C/C=C/c1ccccc1	-2	2	1	-25	27*	17	18*
Cc1ccc(CCNC(=O)CS(=O)Cc2nc(-c3cccc(C)c3)oc2C)cc1 (configuration not stated)	6	-3	0	-2	-4	.	.
CCCCCCCCOC(=O)c1cc([N+](=O)[O-])c(Sc2ncnc3nc[nH]c23)c([N+](=O)[O-])c1	-5	.	.	.	28*	99*	90*
NC1=NC(=Nc2ccccc2)c2ccccc21	1	0	-1	25	5	.	.
SMILES	Exocytosis inh	XBP1 UPR activ	CHOP UPR activ	Mdm2 MdmX PPI	ABHD5 PLIN5 PPI	ABHD5 PLIN5 conf	HNF4 counter
COc1cccc(NC(=O)CCc2nnc3ccc(NCc4ccco4)nn23)c1	-1	0	2	11	29*	8	9
COc1ccc(C(O)(CCC(C)C)C(CN2CCOCC2)c2ccc(Cl)cc2)cc1 (configuration not stated)	4	-2	-1	7	-9	.	.
O=C(O)c1ccccc1NS(=O)(=O)c1cccc(-n2sc3ccccc3c2=O)c1	22	3	5	16	37*	93*	115*
CCOc1ccc(-n2c(SCC(=O)Nc3ccccc3CC)nc3n[nH]c(C)c3c2=N)cc1	.	8	-1	43	.	.	.
COc1ccc(NC(=O)CSc2nc3ccccc3nc2N2CCCCC2)cc1	4	-2	0	37	-2	.	.
O=c1ccc2ccccc2c2ccccc12	14	.	.	.	87*	97*	104*
Cc1nn(-c2ccccc2)c2nc(-c3ccncc3)cc(C(=O)NCc3ccco3)c12	2	-1	2	38	24*	21	26*
CCOC(=O)C1(C)CCCN(C(=O)c2cc(F)cc(F)c2)C1 (configuration not stated)	-4	.	.	.	-7	.	.
Cn1c(CCN2CCCCC2)nc2cc(NC(=O)COc3ccc(Cl)cc3)ccc21	21	-3	1	45	12	.	.
Cc1ccc(NC(CC(=O)c2ccccc2)C(=O)O)cc1Cl (configuration not stated)	-1	1	4	-142	29*	-2	40*
O=C(NC1CCCCC1)C(c1ccccc1F)n1c(=O)c(-c2ccco2)nc2ccccc21 (configuration not stated)	-5	.	.	.	72*	85*	31*
Cc1ccc(C)c(Oc2coc3cc(OCC(=O)Nc4ccccc4C(C)C)ccc3c2=O)c1	.	-4	-2	21	.	.	.
CCCCCCCCCc1conc1C(=O)/C=C/c1oc2c(c1C)CCC(C)C2 (configuration not stated)	3	.	.	.	42*	37*	-1
CC1c2cc3c(cc2CCN1CC(=O)Nc1ccccc1)OCCCO3 (configuration not stated)	-3	-6	-1	-4	0	.	.
Nc1nc(NCCCN2CCOCC2)nc(Nc2cccc(Cl)c2)c1[N+](=O)[O-]	6	2	-1	29	3	.	.
O=C(N/N=C/C=C/c1ccco1)/C(=C/c1ccccc1)NC(=O)c1ccccc1	-2	-1	3	6	33*	52*	49*
COc1ccc(OC)c(C(=O)COC(=O)c2ccc(C)o2)c1	0	9	1	9	-3	.	.
CCCNC(=O)NS(=O)(=O)c1ccc(Cl)cc1	1	-8	0	12	1	.	.

Compound activity: PubChem, several laboratories
